In ChEMBL document CHEMBL3585287, “1-Benzyl-4-phenyl-1H-1,2,3-triazoles improve the transcriptional functions of estrogen-related receptor γ and promote the browning of white adipose” (Bioorg Med Chem, 2015):
Calls of active or inactive are those of the source. No cut-off for these calls is given here.

What was measured:
[1] = biological target: T1, Estrogen-related receptor gamma (Homo sapiens) (UniProt P62508); assay: Activation of GAL4-DBD-ERRgamma ligand binding domain (unknown origin) expressed in HEK293FT cells at 2 uM incubated for 24 hrs by mammalian two-hybrid reporter gene assay; format: cell-based
T1 sequence (whole entry): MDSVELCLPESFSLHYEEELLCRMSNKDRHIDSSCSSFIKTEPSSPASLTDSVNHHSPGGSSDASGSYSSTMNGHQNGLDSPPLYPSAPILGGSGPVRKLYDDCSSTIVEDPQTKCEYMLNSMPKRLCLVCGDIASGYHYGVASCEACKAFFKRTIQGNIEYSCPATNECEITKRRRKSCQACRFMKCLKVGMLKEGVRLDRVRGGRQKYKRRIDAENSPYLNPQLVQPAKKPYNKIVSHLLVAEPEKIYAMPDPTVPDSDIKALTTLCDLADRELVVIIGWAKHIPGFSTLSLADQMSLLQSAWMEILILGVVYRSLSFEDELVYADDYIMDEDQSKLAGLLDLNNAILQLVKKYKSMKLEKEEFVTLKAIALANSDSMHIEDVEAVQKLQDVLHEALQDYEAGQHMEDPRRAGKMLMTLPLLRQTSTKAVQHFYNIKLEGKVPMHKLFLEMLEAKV
Procedure, shortened: (§1)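 293FT cells (DMEM, 10% FBS) were seeded at 10,000 cells/well and transfected 18-24 h later with GAL4-DBD-ERRγ-LBD (0.5 ng), pcDNA-PGC-1α (0.5 ng), pFR reporter (25 ng) and pRLTK renilla (3 ng). After 6 h, compound was added at 2 μM for 24 h. Dual luciferase readout, firefly/renilla ratio taken as RLU. Run in triplicate, ≥3 independent experiments.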

[2] = biological target: T2, Estrogen-related receptor gamma (Mus musculus) (UniProt P62509); assay: Increase in ERRgamma mediated transcriptional activity in primary mouse embryonic fibroblasts assessed as increase in SHP mRNA levels at 1 uM by quantitative real time PCR assay
T2 sequence (whole entry): T1 sequence (whole entry)
Procedure, shortened: (§2)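 MEFs were grown to confluence and held 2 days, then differentiated from day 0 with 5 μg/mL insulin, 1 μM dexamethasone and 0.5 mM IBMX. From day 8, cells received compound in DMEM/10% FBS for 2 more days. Total RNA was extracted with Trizol and reverse transcribed; SYBR qPCR normalized to GAPDH. Mean ± SEM of three independent experiments.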

[3] = biological target: T2, Estrogen-related receptor gamma (Mus musculus); assay: Increase in ERRgamma mediated transcriptional activity in primary mouse embryonic fibroblasts assessed as increase in ERRalpha mRNA levels at 1 uM by quantitative real time PCR assay; procedure, shortened: as §2
[4] = biological target: T2, Estrogen-related receptor gamma (Mus musculus); assay: Increase in ERRgamma mediated transcriptional activity in primary mouse embryonic fibroblasts assessed as increase in ATP5b mRNA levels at 1 uM by quantitative real time PCR assay; procedure, shortened: as §2
[5] = biological target: T2, Estrogen-related receptor gamma (Mus musculus); assay: Increase in ERRgamma mediated transcriptional activity in primary mouse embryonic fibroblasts assessed as increase in MCAD mRNA levels at 1 uM by quantitative real time PCR assay; procedure, shortened: as §2
[6] = biological target: T1, Estrogen-related receptor gamma (Homo sapiens); assay: Activation of GAL4-DBD-ERRgamma ligand binding domain (unknown origin) expressed in HEK293FT cells incubated for 24 hrs by mammalian two-hybrid reporter gene assay; format: cell-based; procedure, shortened: as §1
[7] = biological target: T2, Estrogen-related receptor gamma (Mus musculus); assay: Increase in ERRgamma mediated transcriptional activity in primary mouse embryonic fibroblasts assessed as increase in SHP mRNA levels by quantitative real time PCR assay; procedure, shortened: as §2
[8] = biological target: T2, Estrogen-related receptor gamma (Mus musculus); assay: Increase in ERRgamma mediated transcriptional activity in primary mouse embryonic fibroblasts assessed as increase in ERRalpha mRNA levels by quantitative real time PCR assay; procedure, shortened: as §2
[9] = biological target: T2, Estrogen-related receptor gamma (Mus musculus); assay: Increase in ERRgamma mediated transcriptional activity in primary mouse embryonic fibroblasts assessed as increase in ATP5b mRNA levels by quantitative real time PCR assay; procedure, shortened: as §2
[10] = biological target: T2, Estrogen-related receptor gamma (Mus musculus); assay: Increase in ERRgamma mediated transcriptional activity in primary mouse embryonic fibroblasts assessed as increase in MCAD mRNA levels by quantitative real time PCR assay; procedure, shortened: as §2
MEF [11] = assay: Increase ERRgamma mRNA levels in primary mouse embryonic fibroblasts at 0.5 to 5 uM by quantitative real time PCR assay; format: functional, cell-based; procedure, shortened: as §2
[12] = biological target: T2, Estrogen-related receptor gamma (Mus musculus); assay: Increase in ERRgamma mediated transcriptional activity in primary mouse embryonic fibroblasts assessed as increase in MCAD protein levels at 0.5 to 5 uM by Western blotting method
Procedure, shortened: (§3)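 Differentiated MEF adipocytes were treated with compound from day 8 for 2 days. Cells were lysed in RIPA buffer on ice; 40 μg protein was run on 12% SDS-PAGE and blotted to PVDF. Primary antibodies overnight at 4 °C (UCP1 1:1000, SDH 1:4000, MCAD 1:5000, ATP5b 1:1000, β-actin 1:2000), then HRP secondary for 4 h at 4 °C and ECL detection. Three independent experiments.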

[13] = biological target: T2, Estrogen-related receptor gamma (Mus musculus); assay: Increase in ERRgamma mediated transcriptional activity in primary mouse embryonic fibroblasts assessed as increase in ATP5b protein levels at 0.5 to 5 uM by Western blotting method; procedure, shortened: as §3
[14] = biological target: T3, Estrogen-related receptor gamma (Homo sapiens, UniProt P62508); assay: Binding affinity to ERRgamma (unknown origin) at 20 degC by isothermal titration calorimetry
T3 sequence (P62508 whole entry): T1 sequence (whole entry)

[15] = biological target: T1, Estrogen-related receptor gamma (Homo sapiens); assay: Binding affinity to ERRgamma (unknown origin) assessed as increase in protein melting temperature by CD spectroscopy
Procedure, shortened: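 Purified ERRγ protein was diluted to 0.2 mg/mL in phosphate buffer and incubated overnight with ligand (200 mM DMSO stock). CD ellipticity was read at 200–260 nm in a 1 mm quartz cuvette. Temperature was stepped 1 °C at a time from 30 to 60 °C to obtain Tm.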

MEF [16] = assay: In vitro induction of white adipose browning in primary mouse embryonic fibroblasts assessed as increase in UCP1 mRNA expression by real-time PCR assay; format: functional, cell-based; procedure, shortened: as §2
MEF [17] = assay: In vitro induction of white adipose browning in primary mouse embryonic fibroblasts assessed as increase in UCP1 protein expression at 0.5 to 5 uM by Western blot method; format: functional, cell-based; procedure, shortened: as §3
MEF [18] = assay: In vitro induction of white adipose browning in primary mouse embryonic fibroblasts assessed as increase in UCP1 positive adipocytes by Immunofluorescence staining assay; format: functional, cell-based
Procedure, shortened: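 MEF-derived adipocytes on coverslips were treated from day 8 for 2 days. They were fixed in 4% formaldehyde, blocked in 5% BSA for 1 h, stained with rabbit anti-UCP1 (1:1000, 4 °C overnight) and then Alexa Fluor 647 secondary (1:200, 1 h), with DAPI nuclei. Imaged by fluorescence microscopy.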

MEF [19] = assay: In vitro induction of white adipose browning in primary mouse embryonic fibroblasts assessed as increase in Prdm16 mRNA expression at 0.5 to 5 uM by real-time PCR assay; format: functional, cell-based; procedure, shortened: as §2
Adipocyte = assay: In vitro induction of white adipose browning in mouse white adipocytes differentiated from primary preadipocytes cells of subcutaneous adipose tissue assessed as increase in UCP1 mRNA expression at 1 and 5 uM by real-time PCR assay; format: functional, cell-based
Procedure, shortened: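 Subcutaneous fat preadipocytes were isolated by 0.1% collagenase I digestion (40 min, 37 °C), filtered and cultured. Differentiation used insulin (5 μg/mL), dexamethasone (1 μM) and IBMX (0.5 mM). From day 8, compound was given in DMEM/10% FBS for 2 days. UCP1 mRNA was measured by SYBR qPCR against GAPDH.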

MEF [20] = assay: Induction of mitochondrial biogenesis in primary mouse embryonic fibroblasts assessed as increase in PGC-1alpha mRNA expression at 0.5 to 5 uM by quantitative real time PCR assay; format: functional, cell-based; procedure, shortened: as §2
MEF [21] = assay: Induction of mitochondrial biogenesis in primary mouse embryonic fibroblasts assessed as increase in CS mRNA expression at 0.5 to 5 uM by quantitative real time PCR assay; format: functional, cell-based; procedure, shortened: as §2
MEF [22] = assay: Induction of mitochondrial biogenesis in primary mouse embryonic fibroblasts assessed as increase in CPT1 mRNA expression at 0.5 to 5 uM by quantitative real time PCR assay; format: functional, cell-based; procedure, shortened: as §2
MEF [23] = assay: Induction of mitochondrial biogenesis in primary mouse embryonic fibroblasts assessed as increase in COX2 mRNA expression at 0.5 to 5 uM by quantitative real time PCR assay; format: functional, cell-based; procedure, shortened: as §2
MEF [24] = assay: Induction of mitochondrial biogenesis in primary mouse embryonic fibroblasts assessed as increase in SDH mRNA expression at 0.5 to 5 uM by quantitative real time PCR assay; format: functional, cell-based; procedure, shortened: as §2
MEF [25] = assay: Induction of mitochondrial biogenesis in primary mouse embryonic fibroblasts assessed as increase in SDH protein expression at 0.5 to 5 uM by Western blot method; format: functional, cell-based; procedure, shortened: as §3
MEF [26] = assay: Induction of mitochondrial biogenesis in primary mouse embryonic fibroblasts at 5 uM incubated for 2 days by electron microscopy; format: functional, cell-based
Procedure, shortened: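 On day 10, MEF-derived white adipocytes were fixed in 2.5% glutaraldehyde for 1 h, post-fixed in 1% osmic acid for 1 h, dehydrated in graded ethanol and embedded in epoxy. Ultrathin sections were stained with uranyl acetate and lead citrate and examined by transmission electron microscopy.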

Mus musculus [27] = assay: In vivo induction of white adipose browning in C57BL6 mouse subcutaneous white adipose tissue assessed as increase in UCP1 mRNA expression at 20 mg/kg/day, po by real-time PCR assay; format: functional, organism-based
Procedure, shortened: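 Male C57BL6 mice (8 weeks) on 60% fat diet received 20 mg/kg compound or vehicle (5% alcohol in PBS) daily by oral gavage for 4 weeks. Subcutaneous white adipose was collected and stored at -80 °C; RNA was analyzed by SYBR qPCR against GAPDH.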

Mus musculus [28] = assay: In vivo induction of white adipose browning in C57BL6 mouse subcutaneous white adipose tissue assessed as increase in UCP1 positive stained area at 20 mg/kg/day, po by immunohistochemistry; format: functional, organism-based
Procedure, shortened: (§4)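 Male C57BL6 mice (8 weeks) on a high-fat diet (60% energy as fat) were gavaged daily for 4 weeks with 20 mg/kg compound or vehicle (5% alcohol in PBS). Adipose tissues were fixed overnight in 4% formaldehyde, paraffin-sectioned and immunostained for UCP1 (1:1000); UCP1-positive area was quantified. Two independent experiments.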

Mus musculus [29] = assay: In vivo induction of white adipose browning in C57BL6 mouse interscapularbrown adipose tissue assessed as increase in UCP1 expression at 20 mg/kg/day, po by immunohistochemistry; format: functional, organism-based; conditions: in the assay text read “subcutaneous white adipose tissue” for “interscapularbrown adipose tissue”; procedure, shortened: as §4

CC(C)c1ccc(/C=N/NC(=O)c2ccc(O)cc2)cc1
fold change (FC) [1]: 1.85

CC(C)c1ccccc1Cn1cc(-c2ccc(O)c(O)c2)nn1
fold change (FC) [1]: 2.4

CC(C)(C)c1ccc(Cn2cc(-c3ccc(O)c(O)c3)nn2)cc1
fold change (FC) [1]: 4.18

CC(C)c1ccc(Cn2cc(-c3ccc(O)cc3)nn2)cc1
fold change (FC) [1]: 1.69

Oc1ccc(-c2cn(Cc3ccccc3)nn2)cc1O
fold change (FC) [1]: 1.43

CC(C)c1ccc(Cn2cc(-c3ccccc3O)nn2)cc1
fold change (FC) [1]: 1.1 | Activity [2]: inactive | Activity [3]: inactive | Activity [4]: inactive | Activity [5]: inactive

Oc1ccc(-c2cn(Cc3ccc(-c4ccccc4)cc3)nn2)cc1O
fold change (FC) [1]: 2.56

Cc1ccc(Cn2cc(-c3ccc(O)c(O)c3)nn2)cc1
fold change (FC) [1]: 2.9

CC(C)c1ccc(Cn2cc(-c3cccc(O)c3)nn2)cc1
fold change (FC) [1]: 2.21

CC(C)c1ccc(Cn2cc(-c3ccc(O)c(O)c3)nn2)cc1
fold change (FC) [1]: 4.98 | Activity [6]: Dose-dependent effect | Activity [7]: Dose-dependent effect | Activity [8]: Dose-dependent effect | Activity [9]: Dose-dependent effect | Activity [10]: Dose-dependent effect | Activity (MEF [11]): Active | Activity [12]: Active | Activity [13]: Active | Kd [14]: 46 µM | ΔTm [15]: 0.7 °C | Activity (MEF [16]): Dose-dependent effect | Activity (MEF [17]): Active | Activity (MEF [18]): Active | Activity (MEF [19]): Active | Activity (Adipocyte): Active | Activity (MEF [20]): Active | Activity (MEF [21]): Active | Activity (MEF [22]): Active | Activity (MEF [23]): Active | Activity (MEF [24]): Active | Activity (MEF [25]): Active | Activity (MEF [26]): Active | Activity (Mus musculus [27]): Active | Activity (Mus musculus [28]): Active | Activity (Mus musculus [29]): Active

CC(C)c1cccc(Cn2cc(-c3ccc(O)c(O)c3)nn2)c1
fold change (FC) [1]: 3.32

CC(C)c1ccc(Cn2cc(-c3ccccc3)nn2)cc1
fold change (FC) [1]: 1.31
